Series [1] in a line: Reduction in colony forming units of leukemia stem/progenitor cells at 10 uM after 15 to 20 days. Format: functional, Homo sapiens. The method, boiled down: (§1)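 Mononuclear cells from AML patient […] were exposed to drug for 18 h in serum-free IMDM, then plated in triplicate in M3434 methylcellulose. Total colonies (CFC-Mix, CFC-GM, CFC-G, CFC-M, BFU-E) were scored by morphology after 15−20 days.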

Series [2] in a line: Cytotoxicity against human HL60/A cells after 18 hrs by annexin-V labeling-based flow cytometry. It is filed as functional, cell-based. Background: A flow cytometer gives signals particle by particle.
A short description of series [3]: Cytotoxicity against human leukemia cells assessed as cell viability at 10 uM after 18 hrs by annexin-V labeling-based flow cytometry.
The nature of series [4]: Cytotoxicity against human leukemia stem/progenitor cells assessed as cell viability at 5 uM after 18 hrs by annexin-V labeling-based flow cytometry. It is filed as functional. Particulars: in the assay text read “leukemia cells” for “leukemia stem/progenitor cells”, read-out: Activity. The gist of the method: (§2)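 Primary leukemia cells from AML patient blood were treated for 18 h in serum-free IMDM, then stained with CD34-APC and CD38-PECy7 for 30 min. After washing in cold PBS, cells were labelled with Annexin-V–FITC/PI for 15 min at room temperature and read by flow cytometry. Viability of total and CD34⁺ cells was normalized to untreated controls (mean, SD).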

Series [5] concerns HL-60. Description: Cytotoxicity against human HL60 cells after 18 hrs by annexin-V labeling-based flow cytometry. The following applies: HL-60, 18 h. It is filed as functional, cell-based.
Series [6] is described as follows: Cytotoxicity against human leukemia stem/progenitor cells assessed as viable CD34+CD38- cells at 10 uM after 18 hrs by annexin-V labeling-based flow cytometry relative to control. It is filed as functional.
Series [7] is described as follows: Induction of apoptosis in CD34+ leukemia stem/progenitor cells assessed as late apoptotic cells at 10 uM using annexin V/propidium iodide by flow cytometry. Format: functional, Homo sapiens. The method, boiled down:
(§3)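 Primary AML patient cells were exposed to 10 μM compound for 18 h in IMDM, then stained with CD34-APC/CD38-PECy7. Annexin-V–FITC/PI was added and incubated for 15 min at room temperature before flow cytometry. Quadrants were defined as Q1 necrotic, Q2 late apoptotic, Q3 early apoptotic and Q4 viable.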

Series [8] in a line: Induction of apoptosis in CD34+ leukemia stem/progenitor cells assessed as viable cells at 10 uM using annexin V/propidium iodide by flow cytometry. It is filed as functional. Particulars: Homo sapiens; read-out: Activity. The gist of the method: as §3
Series [9] is described as follows: Reduction in colony forming units of leukemia stem/progenitor cells at 5 uM after 15 to 20 days. It is filed as functional, Homo sapiens. The gist of the method:
as §1

The nature of series [10]: Induction of apoptosis in CD34+ leukemia stem/progenitor cells assessed as early apoptotic cells at 10 uM using annexin V/propidium iodide by flow cytometry. It is filed as functional, Homo sapiens. The method, boiled down: as §3
A short description of series [11]: Cytotoxicity against human leukemia stem/progenitor cells assessed as viable CD34+ cells at 5 uM after 18 hrs by annexin-V labeling-based flow cytometry. Format: functional, CD34+ cell. The gist of the method: as §2
Series [12] in a line: Cytotoxicity against human CD34+ hematopioetic stem cells at 5 uM by immunostaining method. Format: cell-based. The method, boiled down: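 Mononuclear cells were Ficoll-isolated from umbilical cord blood of a normal donor, cryopreserved, then rested in serum-free IMDM for 1 h. Cells were treated for 18 h in IMDM, stained with CD34-APC for 30 min, and labelled with Annexin-V–FITC/PI for 15 min at room temperature. Read by flow cytometry, normalized to vehicle, done in triplicate.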

The nature of series [13]: Induction of apoptosis in CD34+ leukemia stem/progenitor cells assessed as necrotic cells at 10 uM using annexin V/propidium iodide by flow cytometry. It is filed as functional, Homo sapiens. The method, boiled down:
as §3

Series [14] in a line: Cytotoxicity against human leukemia stem/progenitor cells assessed as viable CD34+ cells at 10 uM after 18 hrs by annexin-V labeling-based flow cytometry. It is filed as functional, CD34+ cell.
The subject of series [15] is Homo sapiens. Description: Antitumor activity against human leukemia stem/progenitor cells xenografted in NOD/SCID mouse assessed as reduction of CD45+CD33+ cells in spleen compound pretreated for 18 hrs before grafting process measured after 8 weeks. It is filed as functional, tissue-based. The gist of the method:
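Fresh primary AML patient cells were exposed for 18 h to saline or compound. Equal numbers of surviving cells were then injected iv into NOD/SCID mice. After 8 weeks the mice were sacrificed, and the spleen CD33⁺CD45⁺ human cells were quantified by flow cytometry, with each animal analysed individually.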
In general terms: A xenograft is tissue or cells of one species grown in another, often human tumour cells in immunodeficient mice.

Series [16] can be described thus: Cytotoxicity against human leukemia stem/progenitor cells assessed as viable CD34+ cells at 10 uM after 18 hrs by annexin-V labeling-based flow cytometry relative to control. Format: functional, CD34+ cell.
Series [17] is described as follows: Antitumor activity against human leukemia stem/progenitor cells xenografted in NOD/SCID mouse assessed as reduction of CD45+CD33+ cells in bone marrow at 100 mg/kg, po qd administered every other day total of seven doses starting from 8 weeks post grafting measured on day 85. Format: functional. Details: scale not given: the % may be the effect or the level left. The method, boiled down: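 NOD/SCID mice, sublethally irradiated (280cGay), received primary AML M5 patient cells via tail vein in PBS 6−10 h later. From 8 weeks after engraftment, aqueous drug was given orally every other day for seven doses. Surviving mice were sacrificed on day 85 post-inoculation, and human CD45⁺CD33⁺ cells in bone marrow were measured by flow cytometry.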

Series [18] can be described thus: Drug degradation in HEPES buffer at pH 7.4 assessed as release of PTL. Format: physicochemical. The gist of the method: (§4)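 A 20 μL aliquot of prodrug solution was added to 980 μL HEPES buffer (pH 7.4, or below 5.0) and incubated at 37 °C. Samples were withdrawn over time, and prodrug and released parent were quantified by HPLC (mean, SD, n = 4).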
Series [19] can be described thus: Antitumor activity against human leukemia stem/progenitor cells xenografted in NOD/SCID mouse assessed as survival time at 100 mg/kg, po qd administered every other day total of seven doses starting from 8 weeks post grafting (reference value: 43 days). It is filed as functional. The method, boiled down:
(§5)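 NOD/SCID mice were sublethally irradiated (280cGay), then 6−10 h later given primary AML M5 patient cells via tail vein in PBS. From 8 weeks postinoculation, aqueous solution was given orally at 100 mg/kg every other day for seven doses. Survival was followed, Kaplan−Meier, n = 6 per treated group and n = 7 untreated controls. Survivors at day 85 had bone marrow analysed for human CD45⁺CD33⁺ cells.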

Series [20] is described as follows: Antitumor activity against mixed-lineage human leukemia cells xenografted in NOD/SCID mouse assessed as reduction of CD45+CD33+ cells in bone marrow at 100 mg/kg, po qd administered every other day total of seven doses starting from 8 weeks post grafting measured on day 35 (reference value: 9.8 %). Details: scale not given: the % may be the effect or the level left. Format: functional, Leukemia cell.

Series [21] relates to Plasma. The experiment in a line: Drug metabolism in mouse plasma assessed as release of PTL. It is filed as ADME, cell-free. The method, boiled down:
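A 20 μL aliquot of prodrug solution was added to 980 μL blank mouse plasma and incubated at 37 °C. Prodrug and released parent drug concentrations were measured over time by HPLC (mean, SD, n = 4).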

Series [22] can be described thus: Drug degradation in mouse plasma assessed as release of PTL up to 2.5 hrs. Particulars: pH 7.4.
The nature of series [23]: Antitumor activity against human leukemia stem/progenitor cells xenografted in NOD/SCID mouse assessed as survival rate at 100 mg/kg, po qd administered every other day total of seven doses starting from 8 weeks post grafting measured on day 85. Format: functional. The method, boiled down: as §5
Series [24] is described as follows: Antitumor activity against mixed-lineage human leukemia cells xenografted in NOD/SCID mouse assessed as inhibition of cancer cell engrafting at 100 mg/kg, po qd administered every other day total of seven doses starting from 8 weeks post grafting measured on day 35. It is filed as functional.
Series [25] in a line: Drug degradation in HEPES buffer at pH <5 assessed as release of PTL. It is filed as physicochemical. The method, boiled down:
as §4

Active and inactive are the calls of the source.

A word on the IC50: it is the concentration that gives 50% inhibition. By inhibition in vivo is commonly meant how much of the control response was suppressed.

For `C=C1C(=O)O[C@@H]2C3O[C@]3(C)CC/C=C(\C)CC[C@@H]12` (stereo not given in full), the CFU in series [1] was determined as 0; in series [9], 2. Further, the IC50 in [2] was found to be 4.1 µM; in [5], 3.7 µM. For the same compound, the figures for the viability at 10 µM in series [3] and in series [8] were 8.3% and 1.73%, respectively. The viability at 5 µM in series [4] turned out to be 18%. The “fold change (FC)” value in series [6] worked out at 2.6; in series [16], 3.8. The Activity in series [7] is listed as 27.8%; in [10] it was 60.3%; in series [11], 13.2%; in [12], “Non-toxic”; in series [13] it was 0.046%; in [14] it was 4.7%. The result in series [15] was Active.

`C/C1=C\CC[C@@]2(C)O[C@@H]2[C@H]2OC(=O)[C@@H](CN(C)C)[C@@H]2CC1.O=C(O)/C=C/C(=O)O` [(DIMETHYLAMINO)PARTHENOLIDE FUMARIC ACID SALT]: the figures for the Activity in series [17] and in series [20] were 35% and 5.7%, respectively. The Drug degradation result in series [18] is “Active”; in series [22] it was 0.1 µg/mL; in series [25], “Not Active”. Also, the Survival in [19] is 66 days. Also, the Drug metabolism entry in series [21] is reported as “Active”. Moreover, the survival at 100 mg/kg in series [23] was 17%. The inhibition in vivo at 100 mg/kg in [24] was determined as 42%.

The record behind these values is ChEMBL document CHEMBL2202986, “Guaianolide sesquiterpene lactones, a source to discover agents that selectively inhibit acute myelogenous leukemia stem and progenitor cells” (J Med Chem, 2012).
